This note sets out measurements from ChEMBL document CHEMBL4257581, “Discovery of Small Molecule Splicing Modulators of Survival Motor Neuron-2 (SMN2) for the Treatment of Spinal Muscular Atrophy (SMA)” (J Med Chem, 2018).

Some results are limits rather than exact numbers.

A short description of data set [1]: Lipophilicity, log D of the compound at pH 7.4. Format: physicochemical. To be noted: buffer.
A short description of data set [2]: Dissociation constant, pKa of the compound. Format: physicochemical.
For another data set, the species on record is Mus musculus. The experiment in a line: Stabilization of SMN2 mRNA in mouse myoblasts assessed as increase in SMN protein level by ELISA relative to DMSO control.
Data set [3] can be described thus: Intrinsic clearance in rat liver microsomes at 1 uM up to 30 mins in presence of NADPH by LC-MS/MS analysis. Format: ADME, microsome. To be noted: read-out: CLH. In general terms: Liver microsomes are a subcellular fraction often used to study metabolism.
Data set [4] in a line: AUC in mouse plasma at 10 mg/kg, po. Format: ADME, organism-based. The method in brief: (§1)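 Mouse PK: oral arm dosed at 10 mg/kg p.o. alongside a 1 mg/kg i.v. arm. Plasma and brain AUC were taken from the oral arm.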
A short description of data set [5]: AUC in mouse brain at 10 mg/kg, po. The class given is ADME, organism-based. The method in brief:
as §1

The nature of data set [6]: Clearance in mouse at 1 mg/kg, iv or 10 mg/kg, po. The class given is ADME, organism-based. To be noted: in vivo. The method in brief:
(§2)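 Mouse PK with dosing at 1 mg/kg i.v. and 10 mg/kg p.o.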

The nature of data set [7]: Half life in mouse at 1 mg/kg, iv or 10 mg/kg, po. Format: ADME, organism-based. The note with it: in vivo. In a few lines: as §2
Data set [8] in a line: Oral bioavailability in mouse at 10 mg/kg. Format: ADME, organism-based. The note with it: in vivo. In a few lines: as §1
The nature of data set [9]: Drug level in mouse brain at 10 mg/kg, po after 7 hrs. Format: ADME, organism-based. To be noted: read-out: Drug uptake. In a few lines: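 Mouse PK at 10 mg/kg p.o. Brain concentration was measured at a single time point, 7 h after the oral dose.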
Data set [10] can be described thus: Permeability of the compound at 5 uM after 4 hrs by PAMPA. The class given is ADME. For orientation: PAMPA measures passive passage across an artificial lipid membrane.
The nature of data set [11]: Clearance in Sprague-Dawley rat at 1 mg/kg, iv or 10 mg/kg, po. The class given is ADME, organism-based. To be noted: in vivo.
Data set [12] in a line: Oral bioavailability in Sprague-Dawley rat at 10 mg/kg. Format: ADME, organism-based. To be noted: in vivo.
The nature of data set [13]: AUC in Sprague-Dawley rat at 1 mg/kg, iv or 10 mg/kg, po. Format: ADME, organism-based. To be noted: in vivo.
A short description of data set [14]: Drug level in Sprague-Dawley rat brain at 1 mg/kg, iv or 10 mg/kg, po after 7 hrs. The class given is ADME, organism-based. To be noted: read-out: Drug uptake.
A short description of data set [15]: Solubility of the compound at pH 6.8. Format: physicochemical. To be noted: buffer.
Data set [16] can be described thus: Intrinsic clearance in mouse liver microsomes at 1 uM up to 30 mins in presence of NADPH by LC-MS/MS analysis. The class given is ADME, microsome. To be noted: read-out: CLH.
The nature of data set [17]: Plasma clearance in C57BL/6 mouse at 1 mg/kg, iv or 5 mg/kg, po. The class given is ADME, organism-based. In a few lines:
(§3)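 Mice received single doses of 1 mg/kg i.v. or 5 mg/kg p.o. (n = 2). The vehicle was 10% 0.1 N HCl, 10% PG, 25 (20%) Solutol and 100 mM pH 5 citrate buffer. Plasma was sampled for PK parameters.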

Data set [18] can be described thus: Oral bioavailability in C57BL/6 mouse at 5 mg/kg. The class given is ADME, organism-based. To be noted: in vivo. The method in brief:
as §3

A short description of data set [19]: AUC (0 to 7 hrs) in C57BL/6 mouse plasma at 1 mg/kg, iv or 5 mg/kg, po. Format: ADME, organism-based. The method in brief: as §3
Data set [20] is described as follows: Drug level in brain in C57BL/6 mouse brain at 1 mg/kg, iv or 5 mg/kg, po. Format: ADME, organism-based. To be noted: in vivo, read-out: Drug uptake.
A further data set is filed under the species Homo sapiens. The experiment in a line: Stabilization of SMN2 mRNA in human spinal muscular atrophy patient derived fibroblasts by ELISA. For orientation: ELISA stands for enzyme-linked immunosorbent assay.

Usually logD stands for the decadic logarithm of the distribution of all forms, ionised or not, between an organic phase and buffer at a given pH. A high value points to higher lipophilicity. The term pKa denotes the pH at which an ionisable group is half protonated. Low readings indicate a group that gives up its proton readily, high ones a group that holds its proton tightly. Broadly, the AUC is concentration integrated over time. The half-life is the time needed for the level to fall by half in the phase considered. What is called bioavailability is dose-corrected exposure relative to a reference, in per cent. A higher bioavailability goes with much systemic uptake. What is called solubility is the concentration that dissolves in the medium under given conditions. Higher therefore signals much dissolved substance. By AUC(0-t) is commonly meant the area under the concentration-time curve up to a stated or last time point. Low readings indicate less exposure, high ones more exposure.

Turning to `CC1(C)CC(Oc2ccc(-c3ccc(-n4cccn4)cc3O)nn2)CC(C)(C)N1`, in [1], the logD is 2.79. The pKa in data set [2] came out at 10.1.
As for `CN(c1ccc(-c2cc3ccccc3cc2O)nn1)C1CC(C)(C)NC(C)(C)C1`, the fold change (FC) in the data set listed under Mus musculus was 2.4 to 2.5. In data set [1], this compound displayed a logD of 4. The microsomal CLint at 1 µM in [3] turned out to be 17 µL/min/mg. Also, the AUC in data set [4] is 16.9 µM·h; in [5], 36.7 µM·h. In addition, the clearance in data set [6] is 56 mL/min/kg. The compound further showed a half-life in [7] of 3.7 h. The same compound had a bioavailability in data set [8] of 100%.
`Oc1cc(-c2cn[nH]c2)ccc1-c1ccc(N2C[C@H]3CNC[C@H]3C2)nn1` returned a logD in data set [1] of 0.58.
On to `CN(c1ccc(-c2ccc(C#N)cc2O)nn1)C1CC(C)(C)NC(C)(C)C1`, for which, in the data set listed under Mus musculus, the fold change (FC) was determined as 3.1. For the same compound, the logD in [1] worked out at 3.2. Also, in [3], the microsomal CLint at 1 µM stood at 7 µL/min/mg. Moreover, the AUC in [4] was 5.2 µM·h. In data set [9], the concentration at 7 h stood at 2000 nM. The clearance in data set [6] turned out to be 23 mL/min/kg. In [7], the half-life is 4.5 h. Also, in data set [8], the bioavailability amounted to 37%.
On to `CN(c1ccc(-c2ccc(-n3ccc(N)n3)cc2O)nn1)C1CC(C)(C)NC(C)(C)C1`, for which, in the data set filed under Mus musculus, the fold change (FC) is 2.8. This compound registered a logD in data set [1] of 2.52. The “log(permeability)” value in data set [10] is -5.2. Besides, the clearance in data set [11] came to 16 mL/min/kg. This compound also yielded a bioavailability in [12] of 4%. Moreover, the AUC in data set [13] was 0.092 µM·h. Moreover, the concentration at 7 h in data set [14] was less than 2.4 nM.
For `Oc1cc(-n2cccn2)ccc1-c1ccc(OC2CCNCC2(F)F)nn1` (stereo not drawn), the fold change (FC) in the data set filed under Mus musculus came to 1.2. This compound came in with a logD in data set [1] of 2.59. Besides, the pKa in data set [2] was 5.89.
With `CC1(C)CC(Oc2ccc(-c3ccc(-c4cn[nH]c4)cc3O)nn2)CC(C)(C)N1` [BRANAPLAM], the log distribution coefficient (logD) in data set [1] is 2.51. In [10], the “log(permeability)” value is -4.9. In data set [11], this compound gave a clearance of 25 mL/min/kg. The compound also yielded a bioavailability in data set [12] of 63%. In data set [13], the AUC turned out to be 3.03 µM·h. The concentration at 7 h in data set [14] stood at 914 nM.
`CN(c1ccc(-c2ccc(-n3cc(CO)cn3)cc2O)nn1)C1CC(C)(C)NC(C)(C)C1` registered a logD in [1] of 2.16. In data set [10], the “log(permeability)” value is given as -5.5.
Take `CC1(C)CC(Cc2ccc(-c3ccc(-c4cn[nH]c4)cc3O)nn2)CC(C)(C)N1`: the logD in data set [1] was determined as 2.89. For the same compound, the “log(permeability)” value in [10] is given as -5.3.
As for `CC1(C)CC(Nc2ccc(-c3ccc4ccccc4c3)nn2)CC(C)(C)N1`, the fold change (FC) in the data set filed under Mus musculus is 2.3.
`CN(c1ccc(-c2cc3ccccc3s2)nn1)C1CC(C)(C)NC(C)(C)C1` displayed a logD in data set [1] of 3.4. The microsomal CLint at 1 µM in [3] turned out to be 40 µL/min/mg. The figures for the AUC in data set [4] and in [5] were 4.9 µM·h and 17.4 µM·h, respectively. Besides, in data set [6], the clearance turned out to be 100 mL/min/kg. Besides, the half-life in [7] is 3.2 h. This compound came in with a bioavailability in data set [8] of 100%.
Consider `CC1(C)CC(Oc2ccc(-c3ccc(-n4cccn4)cc3O)nn2)CC(C)(C)N1CC(F)(F)F`, for which, in the data set listed under Mus musculus, the fold change (FC) is 1.1. For the same compound, the logD in data set [1] was determined as 4.65.
For the compound `COc1cc(C#N)ccc1-c1ccc(N(C)C2CC(C)(C)NC(C)(C)C2)nn1`, the fold change (FC) in the data set listed under Mus musculus is 2.3.
As to `CN(c1ccc(-c2ccc(-n3cccn3)cc2O)nn1)C1CC(C)(C)NC(C)(C)C1`, in the data set listed under Mus musculus, the fold change (FC) turned out to be 3.1. In addition, the logD in [1] worked out at 3.11. The pKa in [2] was 10.3.
Compound `Oc1cc(-c2cn[nH]c2)ccc1-c1ccc(N2CCC3(CCCNC3)C2)nn1` (stereo not drawn) registered a logD in data set [1] of 1.2.
As to `CN(c1ccc(-c2ccc(-c3cn[nH]c3)cc2O)nn1)C1CC(C)(C)NC(C)(C)C1`, in the data set listed under Mus musculus, the fold change (FC) was 3.1. For the same compound, the logD in data set [1] turned out to be 2.92. The “log(permeability)” value in [10] is on record as -5.4. Also, in data set [11], the clearance turned out to be 22 mL/min/kg. Moreover, the bioavailability in [12] amounted to 53%. The AUC in [13] was 2.3 µM·h. Further, in [14], the concentration at 7 h worked out at 58 nM.
In [1], `Oc1cc(-n2cccn2)ccc1-c1ccc(OC2CCNCC2)nn1` had a logD of 0.69.
`CC1(C)CC(Nc2ccc(-c3cccc4ccccc34)nn2)CC(C)(C)N1`: in the data set listed under Mus musculus, the fold change (FC) was determined as 1.
With `CN(c1ccc(-c2cc3cccnc3cc2O)nn1)C1CC(C)(C)NC(C)(C)C1`, the fold change (FC) in the data set listed under Mus musculus was 2.9. The logD in [1] was 3.23. Further, the “log(permeability)” value in [10] is reported as -4.5. This compound displayed a clearance in data set [11] of 35 mL/min/kg. In [12], this compound displayed a bioavailability of 46%. The same compound yielded an AUC in data set [13] of 1.17 µM·h. For the same compound, the concentration at 7 h in [14] was determined as 68 nM.
On to `CC1(C)CC(Nc2ccc(-c3cc4ccccc4s3)nn2)CC(C)(C)N1`, for which the results for the fold change (FC) in the data set filed under Mus musculus and in the data set filed under Homo sapiens were 2.5 and 1.5, respectively. This compound also came in with a logD in data set [1] of 2.67. The pKa in data set [2] stood at 10. The compound further gave a solubility in [15] of more than 1000 µM. Also, the microsomal CLint at 1 µM was 22.6 µL/min/mg in data set [3] and 23.5 µL/min/mg in [16]. Further, the clearance in [17] is 113 mL/min/kg. Moreover, in data set [18], the bioavailability was 18%. In data set [19], this compound showed an AUC(0-t) of 0.4 µM·h. Moreover, the concentration in [20] is less than 2.7 nM.
For `CN(c1ccc(-c2cc3cnccc3cc2O)nn1)C1CC(C)(C)NC(C)(C)C1`, in the data set listed under Mus musculus, the fold change (FC) was 2.6. Besides, in data set [1], the logD came out at 3.07. Besides, in [10], the “log(permeability)” value is reported as -4.3. This compound returned a clearance in data set [11] of 57 mL/min/kg. This compound also showed a bioavailability in data set [12] of 100%. Also, the AUC in data set [13] turned out to be 1.35 µM·h. For the same compound, the concentration at 7 h in data set [14] came to 630 nM.
